# Data published in ChEMBL document CHEMBL4689842, “EUbOPEN Chemogenomics Library wave 1” (2021).
# System: HEK-293T
# Test: Multiplex assay against HEK293T;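 for Population Tubulin-Different-Phenotype (%): share of the cells with healthy nuclei that show this phenotype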
# Format: toxicity, cell-based
# Conditions: human
# In short: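 Hoechst33342, BioTracker Green Microtubule Cytoskeleton Dye, MitoTracker Red and Annexin V Alexa Fluor 680 were added to live cells at seeding, and imaging on a CQ1 microscope at 37°C and 5% CO2 followed compound addition. Gating by CellPathfinder machine learning separated cells into Hoechst high-intensity objects or normal cells, then normal cells into healthy, pyknosed or fragmented nuclei, then pyknosed cells into mitotic or apoptotic. Per cents of healthy-nucleus cells are reported for the tubulin, mitochondrial-mass and membrane-permeability phenotypes.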
# [1] = 12 h, 1 µM, compound concentration 1 uM, replicate 1
# [2] = 12 h, 1 µM, compound concentration 1 uM, replicate 2
# [3] = 12 h, 10 µM, compound concentration 10 uM, replicate 1
# [4] = 12 h, 10 µM, compound concentration 10 uM, replicate 2
# [5] = 24 h, 1 µM, compound concentration 1 uM, replicate 1
# [6] = 24 h, 1 µM, compound concentration 1 uM, replicate 2
# [7] = 24 h, 10 µM, compound concentration 10 uM, replicate 1
# [8] = 24 h, 10 µM, compound concentration 10 uM, replicate 2
# [9] = 48 h, 1 µM, compound concentration 1 uM, replicate 1
# [10] = 48 h, 1 µM, compound concentration 1 uM, replicate 2
# [11] = 48 h, 10 µM, compound concentration 10 uM, replicate 1
# [12] = 48 h, 10 µM, compound concentration 10 uM, replicate 2
structure (smiles),measurement,setting,value
CCn1c(=O)c(-c2ccc(-c3cncs3)cc2Cl)cc2cnc(Nc3ccc(N4CCN(C)CC4)cc3)nc21,Population Apoptotic (%),[1],34%
same,Population Fragmented Nuclei (%),[1],7%
same,Population Healthy Nuclei (%),[1],46%
same,Population Hoechst High Intensity Objects (%),[1],14%
same,Population Membrane Permeable-Phenotype (%),[1],2%
same,Population Mitochondria Different-Phenotype (%),[1],79%
same,Population Mitotic Cells (%),[1],65%
same,Population Normal (%),[1],85%
same,Population Pyknosed Nuclei (%),[1],46%
same,Population Tubulin-Different-Phenotype (%),[1],55%
same,Total Cell Count,[1],232
same,Population Apoptotic (%),[2],10%
same,Population Fragmented Nuclei (%),[2],5%
same,Population Healthy Nuclei (%),[2],48%
same,Population Hoechst High Intensity Objects (%),[2],2%
same,Population Membrane Permeable-Phenotype (%),[2],9%
same,Population Mitochondria Different-Phenotype (%),[2],13%
same,Population Mitotic Cells (%),[2],89%
same,Population Normal (%),[2],97%
same,Population Pyknosed Nuclei (%),[2],45%
same,Population Tubulin-Different-Phenotype (%),[2],18%
same,Total Cell Count,[2],288
same,Population Apoptotic (%),[3],52%
same,Population Fragmented Nuclei (%),[3],47%
same,Population Healthy Nuclei (%),[3],21%
same,Population Hoechst High Intensity Objects (%),[3],62%
same,Population Membrane Permeable-Phenotype (%),[3],5%
same,Population Mitochondria Different-Phenotype (%),[3],93%
same,Population Mitotic Cells (%),[3],47%
same,Population Normal (%),[3],37%
same,Population Pyknosed Nuclei (%),[3],30%
same,Population Tubulin-Different-Phenotype (%),[3],93%
same,Total Cell Count,[3],1090
same,Population Apoptotic (%),[4],15%
same,Population Fragmented Nuclei (%),[4],7%
same,Population Healthy Nuclei (%),[4],55%
same,Population Hoechst High Intensity Objects (%),[4],4%
same,Population Membrane Permeable-Phenotype (%),[4],20%
same,Population Mitochondria Different-Phenotype (%),[4],16%
same,Population Mitotic Cells (%),[4],84%
same,Population Normal (%),[4],95%
same,Population Pyknosed Nuclei (%),[4],37%
same,Population Tubulin-Different-Phenotype (%),[4],38%
same,Total Cell Count,[4],174
same,Population Apoptotic (%),[5],57%
same,Population Fragmented Nuclei (%),[5],11%
same,Population Healthy Nuclei (%),[5],42%
same,Population Hoechst High Intensity Objects (%),[5],14%
same,Population Membrane Permeable-Phenotype (%),[5],2%
same,Population Mitochondria Different-Phenotype (%),[5],55%
same,Population Mitotic Cells (%),[5],42%
same,Population Normal (%),[5],85%
same,Population Pyknosed Nuclei (%),[5],45%
same,Population Tubulin-Different-Phenotype (%),[5],45%
same,Total Cell Count,[5],233
same,Population Apoptotic (%),[6],12%
same,Population Fragmented Nuclei (%),[6],4%
same,Population Healthy Nuclei (%),[6],65%
same,Population Hoechst High Intensity Objects (%),[6],1%
same,Population Membrane Permeable-Phenotype (%),[6],8%
same,Population Mitochondria Different-Phenotype (%),[6],15%
same,Population Mitotic Cells (%),[6],87%
same,Population Normal (%),[6],98%
same,Population Pyknosed Nuclei (%),[6],29%
same,Population Tubulin-Different-Phenotype (%),[6],31%
same,Total Cell Count,[6],358
same,Population Apoptotic (%),[7],59%
same,Population Fragmented Nuclei (%),[7],59%
same,Population Healthy Nuclei (%),[7],8%
same,Population Hoechst High Intensity Objects (%),[7],71%
same,Population Membrane Permeable-Phenotype (%),[7],0%
same,Population Mitochondria Different-Phenotype (%),[7],92%
same,Population Mitotic Cells (%),[7],40%
same,Population Normal (%),[7],28%
same,Population Pyknosed Nuclei (%),[7],31%
same,Population Tubulin-Different-Phenotype (%),[7],97%
same,Total Cell Count,[7],1552
same,Population Apoptotic (%),[8],30%
same,Population Fragmented Nuclei (%),[8],11%
same,Population Healthy Nuclei (%),[8],57%
same,Population Hoechst High Intensity Objects (%),[8],4%
same,Population Membrane Permeable-Phenotype (%),[8],15%
same,Population Mitochondria Different-Phenotype (%),[8],39%
same,Population Mitotic Cells (%),[8],69%
same,Population Normal (%),[8],95%
same,Population Tubulin-Different-Phenotype (%),[8],64%
same,Total Cell Count,[8],177
same,Population Apoptotic (%),[9],50%
same,Population Fragmented Nuclei (%),[9],14%
same,Population Healthy Nuclei (%),[9],57%
same,Population Hoechst High Intensity Objects (%),[9],13%
same,Population Membrane Permeable-Phenotype (%),[9],3%
same,Population Mitochondria Different-Phenotype (%),[9],33%
same,Population Mitotic Cells (%),[9],49%
same,Population Normal (%),[9],86%
same,Population Pyknosed Nuclei (%),[9],28%
same,Population Tubulin-Different-Phenotype (%),[9],36%
same,Total Cell Count,[9],308
same,Population Apoptotic (%),[10],11%
same,Population Fragmented Nuclei (%),[10],6%
same,Population Healthy Nuclei (%),[10],80%
same,Population Hoechst High Intensity Objects (%),[10],3%
same,Population Membrane Permeable-Phenotype (%),[10],7%
same,Population Mitochondria Different-Phenotype (%),[10],4%
same,Population Mitotic Cells (%),[10],88%
same,Population Normal (%),[10],96%
same,Population Pyknosed Nuclei (%),[10],13%
same,Population Tubulin-Different-Phenotype (%),[10],29%
same,Total Cell Count,[10],591
same,Population Apoptotic (%),[11],64%
same,Population Fragmented Nuclei (%),[11],72%
same,Population Healthy Nuclei (%),[11],6%
same,Population Hoechst High Intensity Objects (%),[11],74%
same,Population Membrane Permeable-Phenotype (%),[11],0%
same,Population Mitochondria Different-Phenotype (%),[11],84%
same,Population Mitotic Cells (%),[11],35%
same,Population Normal (%),[11],25%
same,Population Pyknosed Nuclei (%),[11],20%
same,Population Tubulin-Different-Phenotype (%),[11],75%
same,Total Cell Count,[11],1798
same,Population Apoptotic (%),[12],36%
same,Population Fragmented Nuclei (%),[12],8%
same,Population Healthy Nuclei (%),[12],70%
same,Population Hoechst High Intensity Objects (%),[12],4%
same,Population Membrane Permeable-Phenotype (%),[12],9%
same,Population Mitochondria Different-Phenotype (%),[12],25%
same,Population Mitotic Cells (%),[12],63%
same,Population Normal (%),[12],95%
same,Population Tubulin-Different-Phenotype (%),[12],63%
same,Total Cell Count,[12],238
